Measured values: publication PMC10357933 (RSC Medicinal Chemistry, 2023)
Like-named read-outs stand apart in the source and are kept apart here.

Tests used:
Conductometry in DMSO = format: physicochemical; details: for Conductivity ΛM: 1.0 mM solution in DMSO; for Increase of molecular conductivity upon 10-fold dilution: diluted solutions 0.1 to 1.0 mM in DMSO
Outline: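 Test compound dissolved at 1.0 mM, or as indicated, in freshly distilled DMSO (conductivity ≤3 × 10−8 […]). Conductivity measured at 25 ± 2 °C immediately after complete dissolution, then after 24 h and after 48 h.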

3CL^pro (SARS-CoV-2) = 3CL^pro (SARS-CoV-2) (Severe acute respiratory syndrome coronavirus 2, UniProt P0DTD1); format: biochemical
PL^pro (SARS-CoV-2) = PL^pro (SARS-CoV-2) (Severe acute respiratory syndrome coronavirus 2, UniProt P0DTD1); assay: biochemical
SARS-CoV-2 B.1 = assay: Antiviral activity against SARS-CoV-2 in Caco-2-F03 cells; format: cell-based; details: for Effect on viral activity at higher dosages: overlapping with toxicity
SARS-CoV-2 PL^pro [1] = target: T1, SARS-CoV-2 PL^pro (Severe acute respiratory syndrome coronavirus 2, UniProt P0DTD1); assay: Zn-ejection assay with FluoZin-3; format: biochemical; details: 0.5 μM PLpro, 100 min
PL^pro (SARS-CoV) = PL^pro (SARS-CoV) (Severe acute respiratory syndrome coronavirus, UniProt P0C6X7); format: biochemical; details: read-out: IC50 PL^pro (SARS-CoV)
SARS-CoV-2 PL^pro [2] = target: T1, SARS-CoV-2 PL^pro; assay: Michaelis-Menten kinetics with SARS-CoV-2 PLpro; format: biochemical
CaCo-2 cells = assay: Toxicity against host cells; format: cell-based, human; details: 25 to 500 μM, 24 h / 48 h
Outline: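 Caco-2 cells were grown to almost confluent monolayers in 96-well plates. Test compound was given as a DMSO stock (DMSO 0.2%) diluted in DMEM with 1% fetal calf serum and 50 mg L−1 gentamicin, at 25–500 μM. Exposure was 24 h and 48 h at 37 °C/5% CO2. Viability was measured by crystal violet staining as % of untreated control, in three independent experiments.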

[3] = 3CL^pro, 50 μM, ± SD of 2 experiments
[4] = read-out: IC50 PL^pro (SARS-CoV-2), mean ± SD of 2 independent experiments

Compound | Conductivity ΛM (Conductometry in DMSO; 24 h) [S mol^−1 cm^2] | Conductivity ΛM (Conductometry in DMSO; 48 h) [S mol^−1 cm^2] | Conductivity ΛM (Conductometry in DMSO; start) [S mol^−1 cm^2] | Percentage of activity of the enzyme in presence of 50 μM of the test compound (3CL^pro (SARS-CoV-2); [3]) [%] | IC50 (PL^pro (SARS-CoV-2); [4]) [nM] | other results
CCn1c[n+](CC)c2ccccc21.[Cl][Ag] [Ag-1a, 1,3-Diethyl benzimidazolium silver(I) chloride] | 3.09 | 3.31 | 3.00 | 106 ± 2 | 210 ± 30 | 
COc1ccc2c(c1)n(C(C)C)c[n+]2C(C)C.[Cl][Ag] [Ag-4a, 1,3-Diisopropyl-5-methoxy-benzimidazolium silver(I) chloride] | 2.25 | 2.40 | 2.15 | 115 ± 4 | 220 ± 110 | 
COc1ccc2c(c1)n(C(C)C)c[n+]2C(C)C [compound 4, 1,3-Diisopropyl-5-methoxy-benzimidazolium iodide] |  |  |  |  |  | IC50 (PL^pro (SARS-CoV-2)): > 100000 nM
CCn1c[n+](CC)c2ccccc21.[Ag][I] [Ag-1b, 1,3-Diethyl-benzimidazolium silver(I) iodide] | 9.31 | 9.70 | 8.44 | 110 ± 0 | 240 ± 110 | Effect on viral activity at higher dosages (SARS-CoV-2 B.1): completely terminated viral activity
CCN(CC)C(=S)SSC(=S)N(CC)CC [Disulfiram, reference compound] |  |  |  |  |  | Zn ejection efficacy (SARS-CoV-2 PL^pro [1]; 1.0 μM compound): low efficacy; Zn ejection efficacy (SARS-CoV-2 PL^pro [1]; 10 μM compound): high efficacy
O=[N+]([O-])[O-].[Ag+] [AgNO3, silver nitrate, reference compound] | 38 | 38 | 38 | 97 ± 6 | 700 ± 270 | Conductivity (Conductometry in DMSO; in DMSO, periods up to 48 h): 38 S mol^−1 cm^2; IC50 (PL^pro (SARS-CoV)): 12000 ± 870 nM
CCn1c[n+](CC)c2ccc(OC)cc21.[Cl][Ag] [Ag-2a, 1,3-Diethyl-5-methoxy-benzimidazolium silver(I) chloride] | 3.13 | 3.37 | 2.94 | 98 ± 15 | 180 ± 20 | 
CC(C)n1c[n+](C(C)C)c2ccccc21.[Ag][I] [Ag-3b, 1,3-Diisopropyl benzimidazolium silver(I) iodide] | 7.00 | 6.69 | 6.67 | 111 ± 14 | 190 ± 40 | Increase of molecular conductivity upon 10-fold dilution (Conductometry in DMSO): only slightly increased; Effect on viral activity at higher dosages (SARS-CoV-2 B.1): completely terminated viral activity
COc1ccc2c(c1)n(C(C)C)c[n+]2C(C)C.[Ag][I] [Ag-4b, 1,3-Diisopropyl-5-methoxy-benzimidazolium silver(I) iodide] | 6.92 | 7.32 | 6.72 | 116 ± 2 | 390 ± 70 | Enzymatic activity (% of untreated control) (PL^pro (SARS-CoV-2); 0.75 μM, after 60 min): approx. 40%; Enzymatic turnover (% of untreated control) (PL^pro (SARS-CoV-2); 0.75 μM, from beginning up to 30 min of exposure): approx. 60%; IC50 (PL^pro (SARS-CoV)): 13700 ± 1020 nM; Zn ejection efficacy (SARS-CoV-2 PL^pro [1]; 1.0 μM compound): low efficacy; Zn ejection efficacy (SARS-CoV-2 PL^pro [1]; 10 μM compound): high efficacy; Mechanism of inhibition (SARS-CoV-2 PL^pro [2]; Lineweaver-Burk, parallel lines): uncompetitive enzyme inhibitor; Ki (enzyme-substrate-inhibitor complex) (SARS-CoV-2 PL^pro [2]; uncompetitive model): 480 ± 220 nM; Cytotoxicity against almost confluent Caco-2 cell layers (CaCo-2 cells): non-toxic up to 500 μM; IC50 (SARS-CoV-2 B.1; read-out: IC50 antiviral efficacy (spike protein staining)): 580 nM
CCn1c[n+](CC)c2ccc(OC)cc21.[Ag][I] [Ag-2b, 1,3-Diethyl-5-methoxy-benzimidazolium silver(I) iodide] | 9.25 | 9.82 | 9.19 | 115 ± 4 | 430 ± 60 | 
CC(C)n1c[n+](C(C)C)c2ccccc21.[Cl][Ag] [Ag-3a, 1,3-Diisopropyl benzimidazolium silver(I) chloride] | 2.70 | 2.67 | 2.34 | 116 ± 5 | 210 ± 20 | Increase of molecular conductivity upon 10-fold dilution (Conductometry in DMSO): 2–4 fold
CC(=O)O.[Ag+].c1ccc(CN2[CH-]N(Cc3ccccc3)C(c3ccccc3)=C2c2ccccc2)cc1 [SBC3, reference compound] | 2.25 | 2.31 | 2.15 |  |  | Increase of molecular conductivity upon 10-fold dilution (Conductometry in DMSO): 2–4 fold; Inhibition of 3CL^pro enzymatic activity (3CL^pro (SARS-CoV-2)): some moderate inhibition; Percentage of activity of the enzyme in presence of 50 μM of the test compound (3CL^pro (SARS-CoV-2)): >50 (70 ± 4%); IC50 (3CL^pro (SARS-CoV-2); read-out: IC50 3CL^pro (SARS-CoV-2)): > 50000 nM; IC50 (PL^pro (SARS-CoV-2); read-out: IC50 PL^pro (SARS-CoV-2)): 260 ± 30 nM
